Data published in ChEMBL document CHEMBL2040804, “A SAR study on a series of synthetic lipophilic chalcones as inhibitor of transcription factor NF-κB” (Eur J Med Chem, 2012).

What was measured:
Type in all cases: cell-based
RAW264.7 [1] = experiment: Inhibition of LPS-induced NF-kappaB activation in mouse RAW264.7 cells transfected with IKKbeta-pSV-b-galactosidase control vector at 30 uM after 20 hrs by secretory alkaline phosphatase assay
How it was run: (§1)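 RAW 264.7 cells stably carrying a pNF-κB-SEAP-NPT reporter were transfected by lipofectamine with a constitutively active IKKβ vector plus pSV-β-galactosidase control vector. Cells were treated with samples for 20 h. Culture medium aliquots were heated at 65 °C for 5 min and reacted with 4-methylumbelliferyl phosphate in the dark. SEAP fluorescence was read at ex 360/em 449 nm and normalized to β-galactosidase activity.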

[2] = Inhibition of LPS-induced NF-kappaB activation in mouse RAW264.7 cells transfected with IKKbeta-pSV-b-galactosidase control vector after 20 hrs by secretory alkaline phosphatase assay; how it was run: as §1
RAW264.7 [3] = experiment: Cytotoxicity against mouse RAW264.7 cells by MTT assay

Row | Structure (SMILES) | inhibition (RAW264.7 [1]) [%] | IC50 [2] [µM] | IC50 (RAW264.7 [3]) [µM]
1 | CCCCCCCCC(CCCCCC)CCOc1cccc(O)c1C(=O)/C=C/c1ccc(O)cc1 (configuration not stated) | 100 | 9.6 | > 30
2 | CCCCCCCCCCCCOc1cccc(O)c1C(=O)CCc1ccc(O)cc1 | 52 | > 30 | > 30
3 | CCCCCCCCCCOc1cccc(O)c1C(=O)/C=C/c1cc(OC)c(O)c(OC)c1 | 53 | > 30 | > 30
4 | CCCCCCCCCCOc1cccc(O)c1C(=O)/C=C/c1ccc(O)cc1 | 100 | 2.7 | > 30
5 | CCCCCCCCOc1cccc(O)c1C(=O)/C=C/c1ccc(O)cc1 | 100 | 5 | > 30
6 | CCCCCCCCCCOc1cccc(O)c1C(=O)/C=C/c1ccc(Cl)c(Cl)c1 | 26 | > 30 | > 30
7 | CCCCCCCCCCCCCCCCCCOc1cccc(O)c1C(=O)/C=C/c1ccc(O)cc1 | 22 | > 30 | > 30
8 | CC(C)CCOc1cccc(O)c1C(=O)/C=C/c1ccc(O)cc1 | 100 | 10 | > 30
9 | CCCCCCCCCCCCOc1cccc(O)c1C(O)CCc1ccc(O)cc1 (configuration not stated) | 80 | > 30 | > 30
10 | CCCCCCCCCCOc1cccc(O)c1C(=O)/C=C/c1ccc(O)c(Cl)c1 | 100 | 9.6 | > 30
11 | CCCCCCCCCCCCCCOc1cccc(O)c1C(=O)/C=C/c1ccc(O)cc1 | 100 | 4.2 | > 30
12 | CCCCCCCCCCCCCCOc1ccc(C(=O)/C=C/c2ccc(O)cc2)c(O)c1 | 50 | 29 | > 30
13 | CCCCCCCCCCOc1cccc(O)c1C(=O)/C=C/c1ccccc1O | 45 | > 30 | > 30
14 | CCCCCCCCCCOc1cccc(O)c1C(=O)/C=C/c1cccc(O)c1 | 22 | > 30 | > 30
15 | CCCCCCCCCCOc1cccc(O)c1C(=O)/C=C/c1ccc(OC)cc1 | 18 | > 30 | > 30
16 | CCCCCCOc1cccc(O)c1C(=O)/C=C/c1ccc(O)cc1 | 15 | > 30 | > 30
17 | O=C(/C=C/c1ccc(O)cc1)c1c(O)cccc1OCc1ccccc1 | 28 | > 30 | > 30
18 | CCCCC/C=C\CCCCOc1cccc(O)c1C(=O)/C=C/c1ccc(O)cc1 | 8 | > 30 | > 30
19 | CCCCCCCCCCCCCCCCOc1cccc(O)c1C(=O)/C=C/c1ccc(O)cc1 | 42 | > 30 | > 30
20 | CCCCCCCCCCOc1cccc(O)c1C(=O)/C=C/c1ccc(C)cc1 | 8 | > 30 | > 30
21 | O=C(/C=C/c1ccc(O)cc1)c1c(O)cccc1OCC1CCCCC1 | 60 | > 30 | > 30
22 | CCCCCCOc1cccc(O)c1C(=O)/C=C/c1ccc(OCCCCC)cc1 | 17 | > 30 | > 30
23 | CCCCCCCCCCCCOc1cccc(O)c1C(=O)/C=C/c1ccc(O)cc1 | 100 | 9.4 | > 30
24 | CCCCCCCCCCCCCCOc1cccc(O)c1C(=O)/C=C/c1ccc(OCCCCCCCCCCCCC)cc1 | 10 | > 30 | > 30
